Measured values as given in ChEMBL document CHEMBL3588826, “Chimeric derivatives of functionalized amino acids and α-aminoamides: compounds with anticonvulsant activity in seizure models and inhibitory actions on central, peripheral, and cardiac isoforms of voltage-gated sodium channels” (Bioorg Med Chem, 2015).
Calls of active or inactive are those of the source. The calls are words filed in the database; no cut-off is given here.

Experiments:
[1] = test system: Mus musculus; test: Anticonvulsant activity in ip dosed albino Carworth Farms No. 1 mouse measured at 1 hr by maximal electroshock seizure test; format: functional; details: Carworth Farms No. 1, ip
Procedure, shortened: (§1)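 Screened under the NIH anticonvulsant program in male albino Carworth Farms No. 1 mice (ip) and male albino Sprague-Dawley rats (ip or oral). Protection tested by maximal electroshock or 6 Hz (32 mA) psychomotor stimulation.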

[2] = test system: Rattus norvegicus; test: Anticonvulsant activity in po dosed albino Sprague-Dawley rat measured at 5 hrs by maximal electroshock seizure test; format: functional; procedure, shortened: as §1
[3] = test system: Mus musculus; test: Anticonvulsant activity in ip dosed albino Carworth Farms No. 1 mouse measured at 0.5 hrs by 6Hz (32 mA) psychomotor seizure test; format: functional; details: Carworth Farms No. 1, ip; procedure, shortened: as §1
[4] = Behavioural toxicity in po dosed albino Sprague-Dawley rat measured at 0.5 hrs; format: organism-based; details: in vivo
Procedure, shortened: (§2)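 Male albino Sprague-Dawley rats were dosed ip or orally. […] Protective index = TD50/ED50, the ED50 taken from maximal electroshock by the same route.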

[5] = test system: Mus musculus; test: Anticonvulsant activity in ip dosed albino Carworth Farms No. 1 mouse measured at 0.25 hrs by maximal electroshock seizure test; format: functional; details: Carworth Farms No. 1, ip; procedure, shortened: as §1
[6] = test system: Mus musculus; test: Anticonvulsant activity in ip dosed albino Carworth Farms No. 1 mouse measured at 0.5 - 2.0 hrs by maximal electroshock seizure test; format: functional; details: Carworth Farms No. 1, ip; procedure, shortened: as §1
[7] = (§3) Neurotoxicity in ip dosed albino Carworth Farms No. 1 mouse measured at 0.5 hrs by rotarod test; format: toxicity, organism-based; details: Carworth Farms No. 1, mouse, in vivo
Procedure, shortened: (§4)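 Male albino Carworth Farms No. 1 mice were dosed ip. Protective index = TD50/ED50, the ED50 taken from the ip maximal electroshock test.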

[8] = organism: Rattus norvegicus; test: Inhibition of voltage-gated sodium channel in rat embryonic cortical neurons assessed as decrease in fraction of current available at 10 uM measured at -50 mV by whole cell patch-clamp electrophysiology
Procedure, shortened: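 Embryonic cortical neurons were treated with 10 μM compound or 0.1% DMSO, whole-cell voltage clamp at room temperature. Slow inactivation was assessed at −50 mV, with the fraction inactivated taken as 1 minus the normalized INa. Student's t-test; 5–8 cells per condition.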

[9] = organism: Rattus norvegicus; test: Effect on steady state fast-inactivation of voltage-gated sodium channel in rat embryonic cortical neurons at 10 uM by whole cell patch-clamp electrophysiology
Procedure, shortened: (§5)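 Rat embryonic day 19 cortical neurons, cultured 7–10 days, were whole-cell voltage-clamped at room temperature with 1–2 MΩ electrodes, with compound at 10 μM and 0.1% DMSO as control. Fast inactivation: 500 ms prepulses, then a test pulse. Activation: conductance G = I/(Vm − Vrev). V1/2 and k came from Boltzmann fits to individual cells, averaged (mean ± SEM), 5–7 cells per condition.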

[10] = organism: Rattus norvegicus; test: Effect on steady state activation of voltage-gated sodium channel in rat embryonic cortical neurons at 10 uM by whole cell patch-clamp electrophysiology; procedure, shortened: as §5
[11] = organism: Rattus norvegicus; test: Frequency-dependent inhibition of voltage-gated sodium channel in rat embryonic cortical neurons assessed as current amplitude at 10 uM measured at holding potential of -80 mV by whole cell patch-clamp electrophysiology
Procedure, shortened: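 E19 rat cortical neurons cultured 7–10 days were recorded by whole-cell voltage clamp at room temperature. Compound was at 10 μM versus 0.1% DMSO. A pulse train was applied, and available current was taken as peak current at pulse N divided by peak at pulse 1.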

[12] = test system: Mus musculus; test: Anticonvulsant activity in ip dosed albino Carworth Farms No. 1 mouse measured at 0.25-0.5 hrs by 6Hz (32 mA) psychomotor seizure test; format: functional; details: Carworth Farms No. 1, ip
Procedure, shortened: (§6)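 Screened under the NIH Anticonvulsant Screening Program in male rodents, with mice and rats dosed ip and rats also dosed po. Maximal electroshock (MES) and 6 Hz (32 mA) psychomotor seizure tests were run.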

[13] = Protective index, ratio of TD50 for neurotoxicity in ip dosed albino Carworth Farms No. 1 mouse to ED50 for anticonvulsant activity in ip dosed MES albino Carworth Farms No. 1 mouse model; format: toxicity, organism-based; details: in vivo, read-out: Ratio TD50/ED50; procedure, shortened: as §4
[14] = test system: Rattus norvegicus; test: Anticonvulsant activity in po dosed albino Sprague-Dawley rat measured at 0.25 - 4.0 hrs by maximal electroshock seizure test; format: functional; procedure, shortened: as §6
[15] = Behavioural toxicity in po dosed albino Sprague-Dawley rat measured at 0.25 - 4 hrs; format: organism-based; details: in vivo; procedure, shortened: as §2
[16] = test system: Rattus norvegicus; test: Anticonvulsant activity in po dosed albino Sprague-Dawley rat by maximal electroshock seizure test; format: functional; procedure, shortened: as §6
[17] = Behavioural toxicity in po dosed albino Sprague-Dawley rat; details: in vivo
[18] = test system: Rattus norvegicus; test: Anticonvulsant activity in ip dosed albino Sprague-Dawley rat by maximal electroshock seizure test; format: functional; procedure, shortened: as §6
[19] = Neurotoxicity in ip dosed albino Carworth Farms No. 1 mouse measured at 0.25 hrs by rotarod test; format: toxicity, organism-based; details: in vivo
[20] = test system: Rattus norvegicus; test: Anticonvulsant activity in po dosed albino Sprague-Dawley rat measured at 0.5 hrs by maximal electroshock seizure test; format: functional; procedure, shortened: as §1
[21] = test system: Rattus norvegicus; test: Anticonvulsant activity in ip dosed albino Sprague-Dawley rat measured at 0.25 hrs by maximal electroshock seizure test; format: functional; procedure, shortened: as §1
[22] = Behavioural toxicity in ip dosed albino Sprague-Dawley rat measured at 0.25 hrs; format: organism-based; details: in vivo; procedure, shortened: as §2
[23] = Protective index, ratio of TD50 for behavioural toxicity in ip dosed albino Sprague-Dawley rat to ED50 for anticonvulsant activity in ip dosed MES albino Sprague-Dawley rat model; format: organism-based; details: in vivo, read-out: Ratio TD50/ED50; procedure, shortened: as §2
[24] = test system: Rattus norvegicus; test: Anticonvulsant activity in po dosed albino Sprague-Dawley rat measured at 0.25 - 1 hr by maximal electroshock seizure test; format: functional; procedure, shortened: as §1
[25] = Behavioural toxicity in ip dosed albino Sprague-Dawley rat measured at 1 hr; format: organism-based; details: in vivo; procedure, shortened: as §2
[26] = organism: Rattus norvegicus; test: Inhibition of voltage-gated sodium channel in rat embryonic cortical neurons assessed as half-maximal voltage for steady state activation at 10 uM by whole cell patch-clamp electrophysiology (reference value: -27.1 +/- 1.3 mV); procedure, shortened: as §5
[27] = test system: Mus musculus; test: Anticonvulsant activity in ip dosed albino Carworth Farms No. 1 mouse measured at 0.5 hrs by maximal electroshock seizure test; format: functional; details: Carworth Farms No. 1, ip; procedure, shortened: as §1
[28] = test system: Mus musculus; test: as §3; format: toxicity, organism-based; details: mouse, in vivo, 0.5 h; procedure, shortened: as §4
[29] = test system: Rattus norvegicus; test: Anticonvulsant activity in po dosed albino Sprague-Dawley rat measured at 0.5 - 4 hrs by maximal electroshock seizure test; format: functional; procedure, shortened: as §1
[30] = test system: Mus musculus; test: Anticonvulsant activity in ip dosed albino Carworth Farms No. 1 mouse measured at 0.25 hrs by 6Hz (32 mA) psychomotor seizure test; format: functional; details: Carworth Farms No. 1, ip; procedure, shortened: as §1
[31] = test system: Rattus norvegicus; test: Anticonvulsant activity in po dosed albino Sprague-Dawley rat measured at 1 hr by maximal electroshock seizure test; format: functional; procedure, shortened: as §1
[32] = Protective index, ratio of TD50 for behavioural toxicity in po dosed albino Sprague-Dawley rat to ED50 for anticonvulsant activity in po dosed MES albino Sprague-Dawley rat model; format: organism-based; details: in vivo, read-out: Ratio TD50/ED50
Procedure, shortened: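 Male albino Sprague-Dawley rats were dosed ip or orally. Protective index = TD50/ED50, the ED50 taken from maximal electroshock by the same route.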

[33] = test system: Rattus norvegicus; test: Anticonvulsant activity in ip dosed albino Sprague-Dawley rat measured at 0.5 hrs by maximal electroshock seizure test; format: functional; procedure, shortened: as §6
[34] = Behavioural toxicity in ip dosed albino Sprague-Dawley rat measured at 0.5 hrs; format: organism-based; details: in vivo
[35] = organism: Rattus norvegicus; test: Inhibition of voltage-gated sodium channel in rat embryonic cortical neurons assessed as transition of channels to slow-inactivated state at 10 uM measured at -50 mV by whole cell patch-clamp electrophysiology
Procedure, shortened: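 E19 rat cortical neurons cultured 7–10 days were recorded by whole-cell voltage clamp at room temperature, with electrodes of 1–2 MΩ. Compound was at 10 μM versus 0.1% DMSO control. Slow inactivation at −50 mV was calculated as 1 minus normalized peak INa, from 5–8 cells per condition.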

[36] = test system: Mus musculus; test: Anticonvulsant activity in ip dosed albino Carworth Farms No. 1 mouse by maximal electroshock seizure test; format: functional; details: Carworth Farms No. 1, ip; procedure, shortened: as §6

CCC1(c2ccccc2)C(=O)NC(=O)NC1=O [PHENOBARBITAL]
ED50 [1]: 22 mg/kg | ED50 [2]: 9.1 mg/kg

COC[C@@H](NC(C)=O)C(=O)NCc1ccccc1 [LACOSAMIDE]
ED50 [3]: 10 mg/kg | TD50 at 0.5 h [4]: > 500 mg/kg

CCCC(CCC)C(=O)O [VALPROIC ACID]
ED50 [5]: 270 mg/kg

COC[C@@H](NC(C)=O)C(=O)NCc1ccc(Oc2ccccc2)cc1
ED50 [6]: < 30 mg/kg | ED50 [3]: < 30 mg/kg | TD50 at 0.5 h [7]: < 100 mg/kg | inhibition [8]: Active | Activity [9]: inactive | Activity [10]: inactive | inhibition [11]: inactive

COC[C@@H](NC(C)=O)C(=O)NCc1ccc(Oc2cccc(F)c2)cc1
ED50 [5]: 5.5 mg/kg | ED50 [12]: 10 mg/kg | selectivity ratio [13]: 4.2 | ED50 [14]: < 10 mg/kg | TD50 [15]: > 10 mg/kg | inhibition [11]: inactive

O=C1NC(=O)C(c2ccccc2)(c2ccccc2)N1 [PHENYTOIN]
ED50 [16]: 28 mg/kg | TD50 [17]: > 1000 mg/kg | ED50 [18]: 2.4 mg/kg

COC[C@@H](NC(C)=O)C(=O)NCc1ccc(Oc2cccc(C)c2)cc1
ED50 [5]: 14 mg/kg | ED50 [3]: 100 mg/kg | TD50 at 0.25 h [19]: 65 mg/kg | selectivity ratio [13]: 4.6 | ED50 [20]: < 30 mg/kg | TD50 [15]: > 30 mg/kg | ED50 [21]: 12 mg/kg | TD50 at 0.25 h [22]: 140 mg/kg | selectivity ratio [23]: 12 | inhibition [11]: inactive

COC[C@@H](NC(C)=O)C(=O)NCc1ccc(Oc2cccc(OC)c2)cc1
ED50 [5]: 13 mg/kg | ED50 [3]: < 100 mg/kg | TD50 at 0.25 h [19]: 85 mg/kg | selectivity ratio [13]: 6.5 | ED50 [24]: 30 mg/kg | TD50 [15]: > 30 mg/kg | ED50 [21]: 15 mg/kg | TD50 at 1 h [25]: 120 mg/kg | selectivity ratio [23]: 8 | V1/2 [26]: -36.8 mV | inhibition [11]: inactive

COC[C@@H](NC(C)=O)C(=O)NCc1ccc(Oc2cccc(C(F)(F)F)c2)cc1
ED50 [27]: 10 mg/kg | ED50 [3]: < 100 mg/kg | TD50 [28]: > 100 mg/kg | ED50 [29]: < 30 mg/kg | TD50 [15]: > 30 mg/kg | V1/2 [26]: -35.6 mV | inhibition [11]: inactive

COC[C@@H](NC(C)=O)C(=O)NCc1ccc(Oc2cccc(Cl)c2)cc1
ED50 [27]: 9.4 mg/kg | ED50 [30]: 20 mg/kg | TD50 at 0.25 h [19]: 47 mg/kg | selectivity ratio [13]: 5 | ED50 [31]: 12 mg/kg | TD50 at 0.5 h [4]: 210 mg/kg | selectivity ratio [32]: 18 | ED50 [33]: 5.9 mg/kg | TD50 at 0.5 h [34]: 49 mg/kg | selectivity ratio [23]: 8.3 | inhibition [35]: Active | inhibition [11]: inactive

C[C@H](NCc1ccc(OCc2cccc(F)c2)cc1)C(N)=O [SAFINAMIDE]
ED50 [36]: 4.1 mg/kg | ED50 [16]: 12 mg/kg
